High-throughput results from PubChem BioAssay.
Mac1 fbg enh: enhancers of CD11b/CD18 adhesion to fibrinogen, primary screen, K562 cells, luminescence | Integrin beta-2 (Homo sapiens) + Integrin alpha-M (Homo sapiens), P05107+P11215 | ATPlite luminescence | activation, % at 10 µM | actives 0.07% (n = 93,000);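 active = 10 µM primary screen giving 50% or more activity, confirmed by 40% or more on retest at that dose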
Calb biofilm kill: clotrimazole potentiators killing Candida biofilms, primary screen, with clotrimazole, Alamar Blue; C. albicans biofilm + clotrimazole; inhibition, % at 6 µM; actives 0.14% (n = 85,000); AID 834, 2007;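 active = inhibition above 20%; inactive = inhibition below 20%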;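 note: preformed 24 hr biofilms exposed to compound for 48 hr; 0% = biofilm without compound and 100% = blank killed by clotrimazole plus chlorhexidine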
SF1 activator: activators of human SF-1, primary screen, cell-based, CHO-K1, Gal4-SF-1 LBD, luciferase luminescence. CHO-K1 Gal4-SF-1 LBD luciferase reporter; % increase over DMSO SF-1-specific signal. activation, % at 10 µM. Steroidogenic factor 1 (Homo sapiens), Q13285. actives 1.9% (n = 65,000);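 active = activation above the mean activation of all tested compounds plus 3 SD, cut at about 50% in these data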
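System: CHO-K1 cells with Gal4–hSF-1 LBD chimera plus Gal4-driven luciferase; quantity: 4,000 CHO-K1 cells per well; compound: one dose, 10 µM compound, 1% DMSO; times: 20 h compound treatment, 37 °C; measured by: SteadyLite luciferase luminescence; read-out: percent activation versus DMSO; benchmarks: DMSO and mock-transfected background; replicates: one test per compound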
MT1-MMP txn act: MT1-MMP promoter reporter activation – cell-based, luciferase luminescence, primary screen; actives 0.16% (n = 86,000); HT1080 MT1-MMP promoter luciferase reporter, overnight; active compounds read high; activation factor at 10 µM;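 active = activation factor of at least 2 for MT1-MMP transcription at 10 µM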
RORa activator: activators of orphan receptor RORA, primary screen, cell-based, luminescence; Nuclear receptor ROR-alpha (Homo sapiens), P35398; CHO-K1 Gal4-RORA LBD luciferase reporter; percent increase over mock-subtracted basal signal; activation, % at 10 µM; actives 1.5% (n = 65,000);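 active = activation above the mean of all tested compounds plus 3 SD, cut at about 49% in these data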;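 note: 0% = DMSO-treated RORA cells and 100% = added signal equal to DMSO minus mock-transfected cells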
Target sequence (P35398 whole entry, looked up, the tested form may be a part): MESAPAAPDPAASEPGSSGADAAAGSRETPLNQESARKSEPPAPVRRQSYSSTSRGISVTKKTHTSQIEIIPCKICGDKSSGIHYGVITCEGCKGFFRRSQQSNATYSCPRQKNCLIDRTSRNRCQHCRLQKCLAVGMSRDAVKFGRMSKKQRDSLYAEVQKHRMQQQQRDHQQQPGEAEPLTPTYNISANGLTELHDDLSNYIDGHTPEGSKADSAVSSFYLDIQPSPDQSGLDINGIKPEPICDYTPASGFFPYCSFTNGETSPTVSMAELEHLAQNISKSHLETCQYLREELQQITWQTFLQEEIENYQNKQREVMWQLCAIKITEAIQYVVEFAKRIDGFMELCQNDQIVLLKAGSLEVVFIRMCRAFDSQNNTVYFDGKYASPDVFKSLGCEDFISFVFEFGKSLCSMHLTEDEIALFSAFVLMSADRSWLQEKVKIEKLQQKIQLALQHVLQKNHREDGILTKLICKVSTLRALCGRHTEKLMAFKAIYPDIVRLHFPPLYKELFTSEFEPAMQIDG
Mac1 fbg inh: inhibitors of CD11b/CD18 adhesion to fibrinogen, primary screen, K562 cells, luminescence; Integrin beta-2 (Homo sapiens) + Integrin alpha-M (Homo sapiens), P05107+P11215; inhibition, % at 10 µM; ATPlite luminescence; Mn2+ added to activate the integrin; actives 0.54% (n = 93,000); AID 1497, 2009;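 active = primary inhibition of 50% or more at 10 µM, then 40% or more on retest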
An asterisk follows results filed as active; . = not tested or not shown. An excerpt weighted towards active compounds, which were near 2.2% of everything screened.

SMILES	Mac1 fbg enh	Calb biofilm kill	SF1 activator	MT1-MMP txn act	RORa activator	Mac1 fbg inh
Cc1c(Cl)cccc1NC(=S)N1CCN(Cc2ccc3c(c2)OCO3)CC1	4	.	.	.	.	14
COC(=O)[C@@]1(Cc2ccc(F)cc2)[C@H]2c3cc(C(=O)N(C)C)n(CCCNc4ncc(C(F)(F)F)cc4Cl)c3C[C@H]2CN1C(=O)c1ccccc1	.	.	.	1.1	.	.
Cc1cc(NC(=O)c2noc3c2CCCCC3)no1	1	10	39	1.7	58*	-2
CCOc1cc(-c2nnc(-c3ccco3)o2)cc(OCC)c1OCC	-1	.	-5	1	-11	12
O=C(Cc1ccc(Cl)cc1)Nc1ccc(N2CCN(C(=O)c3ccco3)CC2)cc1	42	5	-9	1	-6	0
N#C/C(=C(/O)c1ccco1)c1nc2ccccc2s1	-8	.	.	.	.	52*
Clc1ccc(OCc2nc(-c3ccncc3)no2)c(Br)c1	-1	3	44	1.1	59*	22
O=C(CSc1cn(CCNC(=O)c2cccs2)c2ccccc12)NCC1CCCO1 (stereo not given)	-2	33*	6	1	13	-19
CCc1nnc(NC(=O)CSc2nc(C)c3c(c2C#N)CCCC3)s1	-4	5	55*	1.2	-9	2
Cc1ccc(-c2nc3n(n2)Cc2ccccc2-3)cc1	.	9	.	.	.	.
CCOc1ccc(-c2nnc(SCC(=O)N3CCOCC3)o2)cc1	-4	7	25	1.4	52*	-12
O=C(C1CCCCN1S(=O)(=O)c1ccccc1)N1CCN(C(c2ccccc2)c2ccccc2)CC1 (stereo not given)	22	-1	.	1.1	.	-2
CCOC(=O)COc1ccccc1/C=C\[N+](=O)[O-]	-2	.	.	.	.	30
O=C(Nc1nnc(COc2ccc(F)cc2)s1)c1cccs1	-6	9	15	0.9	13	-26
CC(=O)c1c(C)[nH]c(C(=O)N2c3ccccc3CC2C)c1C (stereo not given)	-1	27*	-18	1.1	-2	-6
Cn1cnc2cc(NC(=O)c3ccc(Cl)cc3)ccc21	.	-3	67*	1.4	79*	.
N/C(COc1cccc(Cl)c1)=N\NS(=O)(=O)c1ccccc1	0	.	.	.	.	-6
N#Cc1c(/N=C/c2cccs2)sc2c1CCC2	0	-4	31	1.4	-22	34
O=C(CCn1cnc2ccccc2c1=O)Nc1ccc(Cl)c(Cl)c1	-2	41*	.	0.9	.	2
CCSc1nc2cc(OC)c(OC)cc2c(=O)n1CCc1ccccc1	13	4	.	1.2	.	2
COc1ccc2cc3cc(C(=O)NCc4ccccn4)oc3nc2c1	.	.	5	1.2	35	.
CCCCCCNc1nc(-c2ccc(OC)cc2)c(CCC(=O)O)s1	6	.	.	.	.	1
Cc1nc(NC(=O)c2cc3c(s2)CCCCC3)sc1C(=O)N(C)C	-7	8	60*	1.6	48	-3
Cc1ccc(C2NC(=O)c3ccccc3N2)s1 (stereo not given)	-4	4	89*	0.6	77*	-9
Cc1nc2cc(Cl)c(Cl)cc2nc1C	9	6	64*	1.4	89*	3
SMILES	Mac1 fbg enh	Calb biofilm kill	SF1 activator	MT1-MMP txn act	RORa activator	Mac1 fbg inh
O=C(OCc1nc2ccccc2s1)C1CCN(C2=NS(=O)(=O)c3ccccc32)CC1	0	-2	53*	1.6	26	21
Fc1cccc(Nc2ncnc3c2cnn3-c2ccccc2)c1	.	7	57*	1.3	102*	.
O=c1[nH]c2ccccc2nc1-c1cccs1	-3	9	54*	1.4	9	-12
COc1ccc(CC(=O)Nc2ccc3c(c2)CCC3)cc1OC	-6	.	.	.	.	65*
Cc1cc(C(F)(F)F)c(C#N)c(=O)[nH]1	.	6	.	1	.	.
Cc1nn2c(=O)c(NC(=O)c3ccc(F)cc3)cnc2s1	1	7	12	1.1	3	-6
CC1(C)Cc2c(sc3nc(-c4cc5ccccc5o4)n(N)c(=O)c23)CO1	0	4	35	1.2	59*	-17
CC(=O)Nc1ccc2c(c1)OCCO2	.	-1	.	1.2	.	.
CC(C)Sc1nnc(Nc2ccccc2)s1	-2	.	106*	1.3	44	-2
CN1CCc2nc3sc(C(=O)C45CC6CC(CC(C6)C4)C5)c(N)c3cc2C1	118*	.	.	.	.	13
COC(=O)[C@@]1(C)C[C@@H]1[C@@H](NC(=O)[C@@]1(C)C[C@@H]1[C@@H](NC(=O)[C@@]1(C)C[C@@H]1[C@@H](NC(=O)[C@@]1(C)C[C@@H]1[C@@H](NC(=O)OCc1ccccc1)c1ccccc1)c1ccccc1)c1ccccc1)c1ccccc1	.	.	.	1.1	.	.
CCOC(=O)c1c(NC(=S)NC(=O)c2ccc(Cn3cc(Cl)cn3)o2)sc2c1CCCCC2	69*	.	.	.	.	4
O=C(Nc1nccs1)c1ccc(-c2ccc(Cl)cc2Cl)o1	2	.	.	.	.	18
Cc1cccc2[nH]c(-c3ccc(NC(=O)c4ccco4)cc3)nc12	-1	8	74*	1.9	30	13
COC(=O)CNC(=O)[C@@]1(C)C=C[C@@H](Cc2ccccc2)N1C(=O)OC	.	.	.	0	.	.
COc1ccc(C(=O)Nc2ccc(-c3cn4ccsc4n3)cc2)cc1S(=O)(=O)N1CCOCC1	-2	5	-2	1.1	17	-4
COc1ccc2oc(=O)c(C(C)=O)cc2c1	-2	3	.	1.1	.	5
CC1CCC(NC(=O)Cn2c(=O)[nH]c3ccsc3c2=O)CC1 (stereo not given)	-6	0	47	1.7	51*	3
Cc1nn(C)cc1/C=C/C(=O)c1ccccc1	-1	.	.	.	.	-8
c1cncc(-c2noc(-c3cccc4ccccc34)n2)c1	1	5	.	1.4	.	3
CC(C)c1cc(C(=O)Nc2cccnc2)no1	-2	7	30	1.4	61*	10
c1ccn2c(SCc3ccc4c(c3)OCCO4)nnc2c1	0	7	40	1.5	57*	-20
CCC(C)c1ccc(NC(=O)c2cccnc2)cc1 (stereo not given)	.	5	112*	1.5	93*	.
CCCCSc1nsc(NC(C)=O)n1	1	5	49	1.1	56*	0
CN(C)c1cccc(C(=O)Nc2ccc3nc4n(c(=O)c3c2)CCCCC4)c1	4	11	.	.	.	-1
SMILES	Mac1 fbg enh	Calb biofilm kill	SF1 activator	MT1-MMP txn act	RORa activator	Mac1 fbg inh
Cc1cccc(N2CN(Cc3ccco3)CNC2=S)c1	-2	.	.	.	.	-7
O=C(c1ccco1)N1CCN(c2ncnc3c(-c4ccccc4)nsc23)CC1	2	5	5	1.2	62*	-3
CCCCCOc1ccc(Br)cc1/C(C)=N/NC1=NCCN1	.	-3	.	0.5	.	.
FC(F)(F)c1ccc(CN2C[C@@H]3C(c4ccc(C(F)(F)F)cc4)C4(c5ccccc5)CC3(C4)[C@H]2c2ccccc2)cc1 (stereo not given in full)	.	.	.	1.1	.	.
Cc1ccc(-c2nc(N3CCOCC3)sc2C(=O)N2CCCCC2)cc1	-1	.	.	.	.	-3
COc1ccc(C(=O)c2ccc(OC)c(OC)c2)cc1OC	.	8	-6	1.1	0	.
